Series [1] concerns human cyt bc1. The conditions noted are these: cited from earlier work.
For series [2], the system named is virulent Type I RH strain of T. gondii that expresses luciferase. Put plainly: In vivo efficacy against acute toxoplasmosis in mice. The conditions noted are these: 5 mg/kg orally for 5 days; for luminescence from infection: at day 13 / prior to euthanasia; for survival of infected mice: CF-1 mice, 4 per group. The arrangement: species or system Toxoplasma gondii.

Series [3] deals with S. cerevisiae cyt bc1. To be noted: cited from earlier work.
Series [4] relates to T. gondii RH strain with T222P substitution in the cyt b Qi site. The series can be described thus: T. gondii T222P strain proliferation assay. The series is classed as cell-based, Toxoplasma gondii. The essentials:
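Compounds were DMSO-diluted (≤0.5% final) over human foreskin fibroblast monolayers. Wild-type or Thr222Pro RH tachyzoites (4000/well) expressing gfp and β-galactosidase were added; the mutant came from chemical mutagenesis plus selection. After 72 h at 37°C, 5% CO2, cells were lysed and chlorophenol red β-galactopyranoside added for 4 h, read spectrophotometrically. Each run ≥3 times in quadruplicate. Resistance is the T222P/wild-type EC50 ratio.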

Series [5] deals with RH strain of T. gondii expressing β-galactosidase (wild type cyt b). The series can be described thus: 72h T. gondii tachyzoite proliferation assay. To be noted: Toxoplasma gondii, read-out: T. gondii EC50. The series is classed as cell-based.
The test system of series [6] is Dd2 P. falciparum strain. Put plainly: 72h P. falciparum blood stage proliferation assay. The series is classed as cell-based. To be noted: Plasmodium falciparum, DD2, 72 h, read-out: Dd2 EC50 (P. falciparum). The essentials:
(§1)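 Dd2 or I22L clone (I22L selected from Dd2 under quinolone pressure) blood stages in 2-fold dilution series, in triplicate. Final hematocrit 2% (v/v), starting parasitemia 0.2%. Incubated 72 h at 37°C under 5% CO2/5% O2/90% N2. SYBR Green I dye-detergent added for 1 h at room temperature in the dark, then fluorescence read. EC50 is the mean of ≥3 experiments. […]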

The subject of series [7] is P. falciparum Dd2 strain with I22L substitution in cytochrome b. The series can be described thus: P. falciparum I22L strain proliferation assay. The series is classed as cell-based, Plasmodium falciparum. The essentials:
as §1

For series [8] the following is noted: cited from earlier work.
The conditions of series [9]: rats, orally at 5 mk/kg; cited from earlier work.
Series [10] concerns N. caninum. To be noted: 10mg/kg dose; cited from earlier work.
For series [11], the system named is Plasmodium. The conditions noted are these: single dose of 1 mg/kg; cited from earlier work.

“Also recorded” adds a separate entry of the source.

Take `O=C1C(O)=C([C@H]2CC[C@H](c3ccc(Cl)cc3)CC2)C(=O)c2ccccc21` [ATV, Atovaquone, reference compound]: the “activity against human cyt bc1” value in series [1] is given as “has activity”. In addition, in [2], the “T. gondii DNA in brain (quantitative real-time PCR)” value (“T. gondii DNA in brain” for short) was “developed both systemic and brain infection”; the “T. gondii DNA in spleen (quantitative real-time PCR)” value (“T. gondii DNA in spleen” for short) is “developed both systemic and brain infection”; the luminescence from infection entry was “detectable in the 2 surviving mice”.

Take `Cc1[nH]c2ccccc2c(=O)c1-c1ccc(Oc2ccc(OC(F)(F)F)cc2)cc1` [Compound 1B]: the “activity against human cyt bc1” value in series [1] is listed as “has activity”. In series [3], the “activity against yeast (S. cerevisiae) cyt bc1” value (“activity against yeast” below) is “has activity”.

Consider `COc1ccc2c(=O)c(-c3ccc(Oc4ccc(OC(F)(F)F)cc4)cc3)c(C)[nH]c2c1` [Compound 2B], for which the “activity against human cyt bc1” value in [1] is “do not inhibit”. Besides, the “activity against yeast” value in series [3] was “do not inhibit”. The “resistance caused by T222P substitution in T. gondii” value (“resistance caused … in T. gondii” for short) in [4] was “causes resistance”.

Regarding `CCCCCCCCCCCc1c(C)[nH]c2cc(OC)ccc2c1=O` [Compound 2C, 7-methoxy-2-methyl-3-undecylquinolin-4(1H)-one], the EC50 (usually the concentration needed to bring the measured effect to its halfway point) is 0.37 nM in series [5] and 1.8 nM in series [6].

As for `COc1cc2[nH]c(C)c(-c3ccc(Oc4ccc(OC(F)(F)F)cc4)cc3)c(=O)c2cc1F` [Compound 3B], the “activity against human cyt bc1” value in series [1] is given as “do not inhibit”. Also, in series [3], the “activity against yeast” value is given as “do not inhibit”. In series [2], the “T. gondii DNA in brain” value was “evidence of brain infection by PCR that was similar to controls” and the luminescence from infection is 3 of 4 mice did not have luminescence. Moreover, in series [2] (listed as ELQ-316), the “T. gondii DNA in brain” value is “had T. gondii infection in brain tissue” and the “T. gondii DNA in spleen” value was “not detected above the limits of detection in the spleen of 3 of 4 mice”. Besides, the “resistance caused … in T. gondii” value in series [4] was “causes resistance”.

With `COc1cc2[nH]c(C)c(-c3ccc(Oc4ccc(OC(F)(F)F)cc4)cc3)c(=O)c2cc1Cl` [Compound 4B], the “activity against human cyt bc1” value in [1] is reported as “do not inhibit”. For the same compound, the “resistance caused by I22L substitution in P. falciparum” value in series [7] is listed as “causes resistance”. Moreover, in series [3], the “activity against yeast” value is “do not inhibit”. Further, in series [4], the “resistance caused … in T. gondii” value is reported as “causes resistance”.

`Cc1[nH]c2cc(F)cc(F)c2c(=O)c1-c1ccc(Oc2ccc(OC(F)(F)F)cc2)cc1` [Compound 8B]: the “activity against human cyt bc1” value in [1] was “has activity”. The “toxicity in general cell assays and in vivo efficacy studies” value in series [8] is given as “toxicity was not observed”. Moreover, in [9], the maximum concentration was 71.2 ng/mL. The “efficacy against N. caninum infection” value in [10] is on record as “effective in reducing infection”. Besides, in series [3], the “site of inhibition in S. cerevisiae cyt b” value is “inhibit both the Qo and Qi site”. Besides, in series [2], the “T. gondii DNA in brain” value is reported as “not detected”, the “T. gondii DNA in spleen” value is given as “not detected” and the “survival of infected mice” value is “survived until day 32; also recorded: all mice survived”. In series [2] (listed as ELQ-400), the “survival of infected mice” value was “alive at the completion of the experiment”, the “T. gondii DNA in brain” value is reported as “did not have infection detectable by PCR” and the “T. gondii DNA in spleen” value was “none of the mice”. The “efficacy in a mouse model of malaria” value in [11] was “curative”.

The values are drawn from PMC6884402 (ACS infectious diseases, 2018).
